{"data": "Published values pooled from the literature"}
{"Structure (SMILES)": "COc1ccc2c(Cc3ccccc3F)c3n(c(=O)c2c1OC)CCc1cc2c(cc1-3)OCO2", "system": "rat, plasma", "conditions": "intravenous, 5 mg/kg", "AUC(0-inf)": "22700 ng·h/mL"}
{"Structure (SMILES)": "COc1nc(-c2cc(C)c(N[C@@H](C)c3cc(F)cc(F)c3)nn2)ccc1-n1cnc(C)c1", "system": "male Sprague-Dawley rat, plasma", "conditions": "intravenous, 1 mg/kg, single dose", "AUC(0-inf)": "6710 ng·h/mL"}
{"Structure (SMILES)": "CNCc1cc(-c2ccccc2F)n(S(=O)(=O)c2cccnc2)c1", "system": "Sprague-Dawley rat, plasma", "conditions": "oral, 10 mg/kg", "AUC(0-inf)": "645 ng·h/mL"}
{"Structure (SMILES)": "CCc1nc(C(N)=O)c(Nc2ccc(N3CCC(N4CCN(C)CC4)CC3)c(OC)c2)nc1NC1CCOCC1", "system": "male Sprague-Dawley rat, plasma", "conditions": "oral, 10 mg/kg", "AUC(0-inf)": "11500 ng·h/mL"}
{"Structure (SMILES)": "O=C(Nc1cc(F)c(F)c(F)c1)c1ccc(F)c(S(=O)(=O)NCc2cccc(B(O)O)c2)c1", "system": "male Sprague-Dawley rat, plasma", "conditions": "intravenous, 2 mg/kg", "AUC(0-inf)": "246 ng·h/mL"}
{"Structure (SMILES)": "CCOC(=O)[C@@]12C[C@@H]1[C@@H](n1ccc3c(NC)nc(C#Cc4ccc(Cl)s4)nc31)[C@H](O)[C@@H]2O", "system": "male Sprague-Dawley rat, plasma", "conditions": "oral, 3 mg/kg", "AUC(0-inf)": "172 ng·h/mL"}
{"Structure (SMILES)": "Cc1c(-c2ccccc2)cccc1N1C(=O)c2cc(CN[C@H](C(=O)O)C(C)O)c(OCc3cccc(C#N)c3)cc2C1=O (some centres unmarked)", "system": "Sprague-Dawley rat, plasma", "conditions": "oral, 50 mg/kg", "AUC(0-inf)": "100 ng·h/mL"}
{"Structure (SMILES)": "COc1cc2c3c(n(CCCN4CCOCC4)c(=O)c2cc1OC)-c1cc2c(cc1C3=O)OCO2", "system": "male Fischer 344 rat, plasma", "conditions": "intravenous, 24 mg/m², single dose", "AUC(0-inf)": "421 ng·h/mL"}
{"Structure (SMILES)": "Oc1c(Br)cc(Cl)c2cccnc12", "system": "Sprague-Dawley rat, plasma", "conditions": "subcutaneous, 10 mg/kg", "AUC(0-inf)": "5300 ng·h/mL"}
{"Structure (SMILES)": "O=C(Nc1ccc(-c2nc(-c3ccc(Cl)cc3)no2)cc1)C1CC(=O)N(Cc2ccco2)C1 (centres unmarked)", "system": "male Wistar rat, brain", "conditions": "intraperitoneal, 10 mg/kg", "AUC(0-inf)": "12500 ng·h/mL"}
{"Structure (SMILES)": "CCc1cc(C(=O)NC)c2nccc(N3CCc4c(cc(Cn5ccnc5)cc4-c4cn(C)nc4C(F)(F)F)C3=O)c2c1", "system": "male Sprague-Dawley rat, plasma", "conditions": "oral, 50 mg/kg, single dose", "AUC(0-inf)": "11100 ng·h/mL"}
{"Structure (SMILES)": "COCCOC(=O)C1=C(C)NC(C)=C(C(=O)OC(C)C)C1c1cccc([N+](=O)[O-])c1 (centres unmarked)", "system": "male Sprague-Dawley rat, plasma", "conditions": "oral, 12 mg/kg", "AUC(0-inf)": "502 ng·h/mL"}
{"Structure (SMILES)": "COc1ccc2c(=O)n(C)c(-c3ccccc3)nc2c1", "system": "male Sprague-Dawley rat, plasma", "conditions": "intravenous, 2 mg/kg", "AUC(0-inf)": "857 ng·h/mL"}
{"Structure (SMILES)": "CCc1cc(OC)c2nccc(N3CCc4c(cc(Cn5ccnc5)cc4-c4cn(C)nc4C(F)(F)F)C3=O)c2c1", "system": "male Sprague-Dawley rat, plasma", "conditions": "oral, 50 mg/kg", "AUC(0-inf)": "10300 ng·h/mL"}
